# Bioassay records: PubChem BioAssay, The Scripps Research Institute Molecular Screening Center
# Compounds with a hit are over-represented: about 2.7% of the library has one in this group of screens.
# CTSL1 counter – blocks F. hepatica cathepsin L1 in PFM18AAP counter-screen; 300,000 tested, 0.49% active; recombinant F. hepatica cathepsin L1, Z-Leu-Arg-MCA fluorescence; inhibition, % at 5.96 µM; AID 1906;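 active means inhibition above the mean of all tested compounds plus 3 SD, set per screening campaign, cut at about 17% in these data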;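 further: 0% = plate median of test compound wells and 100% = 1 µM Z-Phe-Ala-diazomethylketone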
# VIM-2 inh – blocks Pseudomonas aeruginosa VIM-2 metallo-beta-lactamase | AID 1527 | 290,000 tested, 0.89% active | inhibition, % at 5.6 µM | purified VIM-2, nitrocefin hydrolysis, epi-absorbance fluorescence;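 active means inhibition above the mean of all tested compounds plus 3 SD, cutoff set per screening run, cut at about 7.5% in these data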;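 further: red hydrolysis product quenches plate fluorescence so inhibitors raise well fluorescence; 0% = enzyme with DMSO and 100% = DMSO without enzyme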
# IMP-1 inhibitor – blocks Pseudomonas aeruginosa IMP-1 metallo-beta-lactamase | purified IMP-1, nitrocefin hydrolysis, epi-absorbance fluorescence | inhibition, % at 5.6 µM | 290,000 tested, 0.45% active | AID 1556;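 active means inhibition above the mean plus 3 SD of all compounds in the same screening run, cut at about 4.5% in these data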;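 further: 0% = IMP-1 with DMSO and 100% = DMSO wells lacking enzyme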
#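 Test system: recombinant IMP-1 enzyme, purified / Medium: HEPES buffer pH 7.1 with ZnSO4 and Brij 35 / Doses: single dose, 5.6 µM / Times: 25 °C, 15 min preincubation, 25 min reaction / Detection: Epi-absorbance via hydrolysed-nitrocefin quenching of white-plate fluorescence, 480/530 nm, EDTA stop / Evaluation: percent inhibition from optical density relative to buffer-blank wells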
# PfM18AAP inh – PfM18AAP enzyme inhibition; recombinant PfM18AAP, H-Glu-NHMec fluorogenic cleavage; inhibition, % at 7.35 µM; 290,000 tested, 1.2% active; AID 1822;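 active means inhibition above the campaign mean inhibition over all tested compounds plus 3 SD, cut at about 28% in these data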;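 further: 0% = plate median of test compound wells and 100% = 2 mM ZnCl2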
# An asterisk follows results filed as active; · = no result shown; ! = repeats disagree.
SMILES,CTSL1 counter,VIM-2 inh,IMP-1 inhibitor,PfM18AAP inh
COC(=O)NNC(=O)COc1ccc2ccccc2c1Br,-1.2,-1.9,-3.1,1.5
Cc1ccc(C(=O)NC(N2CCCC2)C(Cl)(Cl)Cl)cc1 (stereo not given),-5.4,-0.5,-0.1,2.6
O=C(O)COc1ccc(/C=N/NC(=O)/C(=C/C=C/c2ccccc2)NC(=O)c2ccccc2)cc1,3.5,-0.3,1.3,-4.2
Cc1ccc(-c2nn(-c3ccccc3)cc2NC(=O)CCl)cc1,82.3*,2.1,2.2,23.4
CCCc1ccc(O)c(N=Cc2cc(Br)cc(OCC)c2O)c1,0.0,-1.7,5.5*,19.3
O=C(CSc1n[nH]c(-c2ccncc2)n1)Nc1ccc(Cl)c(Cl)c1,1.7,0.4,-1.3,-7.1
CCOc1ccc(-n2nnnc2SCC(=O)Nc2cccc(O)c2)cc1,4.6,-1.5,-2.6,-12.1
CCCn1c2ccccc2c2cnn(CC(=O)N3CCN(C4CCCCC4)CC3)c(=O)c21,-2.0,7.8*,0.9,-3.3
CCCS(=O)(=O)C/C(N)=N/OC(=O)c1ccccc1Cl,2.5,-1.2,8.3*,3.2
COc1cc(NC(=O)c2ccc(N3CC4CC(C3)c3cccc(=O)n3C4)c(NC(=O)c3ccncc3)c2)cc(OC)c1OC (stereo not given),2.6,-5.2,-2.0,14.1
CC(C)CC(C(=O)Nn1cnnc1)N1C(=O)c2ccccc2C1=O (stereo not given),23.2*,-0.6,-0.9,17.2
COc1cccc(NC(=S)NN=C2CCC(C(C)(C)C)CC2)c1 (stereo not given),20.0*,-1.8,-0.7,3.8
OCCC1CN(Cc2cc3c(cc2Cl)OCO3)CCN1C1CCCC1 (stereo not given),-55.0,-1.3,-0.9,2.0
O=C(O)c1ccc(N2CC3CC(C2)c2cccc(=O)n2C3)c(NC(=S)Nc2ccc(Br)cc2)c1 (stereo not given),-0.6,-2.3,-5.9,8.3
O=C(NNC(=O)c1nn(-c2ccc(F)cc2)ccc1=O)c1ccccc1Cl,2.6,-3.2,8.4*,5.3
O=C(/C=C/c1ccccc1)c1ccccn1,1.6,9.1*,-1.3,4.4
O=C(Nc1ccc(-c2nc3ccc(NC(=O)c4cccs4)cc3[nH]2)cc1)c1cccs1,6.5,-4.6,11.8*,4.2
CN(CC(=O)Nc1ccc(F)cc1)C(=O)COC(=O)CNC(=O)c1ccc(Cl)cc1Cl,21.2*,·,·,·
N=C1CCC(=N)c2c1c(O)c1ccccc1c2O,18.6*,3.1,2.9,14.7
Cc1nnc(SCC(=O)Nc2ccc(N3CCN(S(C)(=O)=O)CC3)cc2)o1,0.2,-3.4,-1.5,-1.2
CC(C)(C)NC(=O)c1ccccc1-c1nc(-c2ccccc2Cl)no1,2.7,-0.1,-1.1,1.7
Cc1nc(C)c(C(=O)NNS(=O)(=O)c2ccccc2)s1,-1.3,-4.2,-1.2,9.6
CNC(=O)C1(C(F)(F)F)C/C(=C\CCO)CCCO1 (stereo not given),18.1*,0.1,0.2,-3.3
COc1cccc(NC(=O)Cn2c3ccccc3c3nc4n(c(=O)c32)CCCS4)c1,2.9,1.8,4.8*,-5.1
COc1ccc(OCC(=O)O/N=C(\N)Cc2ccc(Cl)cc2)cc1,29.7*,-1.2,-2.0,5.1
SMILES,CTSL1 counter,VIM-2 inh,IMP-1 inhibitor,PfM18AAP inh
CCn1c2ccccc2c2cc(NC(=O)CSc3nnc(-c4cccc(F)c4)o3)ccc21,3.4,-1.5,-1.7,-2.9
O=C(NC1CCCC1)C(c1ccc(Cl)cc1)N(Cc1ccc(F)cc1)C(=O)CCl (stereo not given),36.3*,-1.3,-3.1,5.3
CSc1ccc(/C=N\NC(=O)CNc2ccc(C)cc2)cc1,4.1,-2.8,-2.6,1.0
CCCCNC(=S)NNC(=O)c1ccoc1C,-2.7,-4.8,-3.2,29.2*
CC(=O)Nc1ccc(S(=O)(=O)N2CCN(S(=O)(=O)c3ccc(NC(C)=O)cc3)CC2)cc1,·,-3.1,-1.1,-3.0
O=C(Cn1c(=O)c2cccn2c2ccccc21)NCCc1ccccc1,-2.1,-1.8,-2.3,8.8
COc1ccc(C(=O)COC(=O)CNC(=O)C2CCCCC2)c(OC)c1,34.5*,-2.9,-0.8,-6.5
Cc1cc(C)c(C(=O)/C=C/C=C/c2ccccc2)c(=O)[nH]1,15.1,-0.9,-3.6,0.9
COC(=O)C1=C(N)OC2=C(C(=O)CC(C)(C)C2)C1c1cc2c(cc1Cl)OCO2 (stereo not given),-6.3,-1.0,-5.0,-10.6
CC(C)(C)C(=O)NC(=S)Nc1ccc(Cc2ccncc2)cc1,1.3,2.0,7.7*,-6.9
CCCC1CC(C)(/C(C)=N\NC(N)=S)OC1=O (stereo not given),9.8,-1.5,-2.1,28.2*
COc1cc(C(=O)OCCCN=C2NS(=O)(=O)c3ccccc32)cc(OC)c1OC,0.4,-1.1,-1.4,-2.4
CCCc1cc(=O)oc2c(CN3CCCC3)c(O)c(Cl)cc12,-0.4,-2.8,-0.1,2.2
CCCN(Cc1cc2cc(C)ccc2[nH]c1=O)C(=O)c1cccc([N+](=O)[O-])c1,18.6*,-3.1,-2.2,-3.9
CCc1nnc(NC(=O)CSc2nnc(COc3ccccc3C)o2)s1,1.0,-1.4,-3.2,26.5
Cn1c(SCC(=O)NC(=O)Nc2ccccc2)nnc1-c1ccncc1,-3.4,-2.3,-1.4,-3.0
COc1ccccc1C(=O)N/C(=C\c1ccccc1)C(=O)NCc1ccco1,17.2*,-1.2,-1.1,8.5
N#C/C(=C\c1ccc(OCC(N)=O)cc1)c1ccccc1,1.3,-0.7,-4.0,-4.6
O=C(Nc1ncc2c(n1)-c1ccccc1CC2)c1ccc(Cl)cc1,1.4,-5.6,23.6*,2.3
O=C(N/N=C/c1ccc(Cl)cc1)c1ccc2c(c1)OCO2,-0.4,0.1,16.6*,-15.2
O=C(Cc1ccc(Cl)cc1Cl)Nc1cccc(S(=O)(=O)Nc2ccccc2F)c1,4.0,-1.6,-3.0,29.2*
Cc1ccc(C(=O)Oc2oc(-c3ccccc3)nc2C=Nc2ccc(N(C)C)cc2)cc1,9.5,-3.3,-5.5,10.2
CCc1ccccc1N1C(=O)C(Cl)=C(N2CCOCC2)C1=O,3.2,-0.5,0.0,-1.4
CC1CCN(S(=O)(=O)c2ccc3c(c2)N(CC(=O)NCCCN2CCCCC2)C(=O)CS3)CC1,5.7,1.4,-1.5,-16.6
CN(C)C(=O)/C(=C\c1ccc(-c2cccc([N+](=O)[O-])c2)o1)NC(=O)c1ccccc1,3.8,9.2*,0.5,0.4
SMILES,CTSL1 counter,VIM-2 inh,IMP-1 inhibitor,PfM18AAP inh
CCCC(C)c1nnc(NC(=O)CCS(=O)(=O)Cc2ccccc2)s1 (stereo not given),-0.3,-1.5,-1.8,28.8*
CC(C)C[C@H](NC(=O)N1CC(=O)Nc2ccccc21)C(=O)N[C@@H](Cc1c[nH]c2ccccc12)C(=O)O,21.7*,-0.7,-3.2,-16.3
Clc1nssc1=Nc1ccc(Br)cc1,·,-2.5,-4.3,19.7
O=C(CCl)N(c1ccccc1)c1ccccc1,·,-0.7,-1.1,10.0
Cc1ccc(-n2ncc(C(=O)O)c2C2CCN(C(=O)OC(C)(C)C)CC2)cc1,-2.1,8.4*,2.0,-11.0
Cc1ccc(N(NC(=O)C(O)(c2ccccc2)c2ccccc2)C(=O)CCl)cc1,81.3*,-3.7,-3.5,6.4
O=[N+]([O-])c1cccc(/C=C/C=N/Nc2nc(N3CCCCC3)nc(N3CCCCC3)n2)c1,-0.2,0.3,-0.2,-14.0
COc1ccccc1-n1cc(C(=O)NCC(=O)N2CCN(c3ccccc3)CC2)c2ccccc2c1=O,0.5,-2.3,-2.6,0.0
CCOc1ccc(CCNC(=O)COC(=O)c2cc(=O)[nH]c3ccccc23)cc1OCC,8.9,·,·,·
Cc1ccc(-c2cc(C(=O)NCCN3CCOCC3)no2)cc1,-2.1,-0.6,10.3*,0.5
Cc1cccc(CSc2ccc3nnc(-c4ccccn4)n3n2)c1,1.1,3.0,-4.9,2.8
COc1ccc(NC(=O)c2c(N)no[n+]2[O-])cc1,3.4,1.6,-0.5,-12.7
